Results from ChEMBL document CHEMBL2069249, “Saquayamycins G-K, cytotoxic angucyclines from Streptomyces sp. Including two analogues bearing the aminosugar rednose” (J Nat Prod, 2012).

Key:
[1] = biological target: Nitric oxide synthase, inducible (Homo sapiens, UniProt P35228); test: Inhibition of iNOS
PC-3 = test: Growth inhibition of human PC3 cells incubated for 48 hrs by resazurin dye reduction based fluorimetric assay; assay type: functional; conditions: PC-3, 48 h
Procedure, shortened: (§1)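 Cells seeded at 5 × 10^3 per well in full growth medium, adhered overnight, then medium replaced with fresh medium containing serial compound concentrations or DMSO control; 48 h at 37 °C. Resazurin added, 3 h at 37 °C; fluorescence ex 560/em 590 nm, time-zero reading subtracted. GI50 by nonlinear sigmoidal dose-response fit; landomycin A positive control; four replicates.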

NCI-H460 = test: Growth inhibition of human NCI-H460 cells incubated for 48 hrs by resazurin dye reduction based fluorimetric assay; assay type: functional; conditions: NCI-H460, 48 h; procedure, shortened: as §1
[2] = Inhibition of bovine brain FPTase; set-up: species or system Bos taurus

Chain of Nitric oxide synthase, inducible (P35228 whole entry): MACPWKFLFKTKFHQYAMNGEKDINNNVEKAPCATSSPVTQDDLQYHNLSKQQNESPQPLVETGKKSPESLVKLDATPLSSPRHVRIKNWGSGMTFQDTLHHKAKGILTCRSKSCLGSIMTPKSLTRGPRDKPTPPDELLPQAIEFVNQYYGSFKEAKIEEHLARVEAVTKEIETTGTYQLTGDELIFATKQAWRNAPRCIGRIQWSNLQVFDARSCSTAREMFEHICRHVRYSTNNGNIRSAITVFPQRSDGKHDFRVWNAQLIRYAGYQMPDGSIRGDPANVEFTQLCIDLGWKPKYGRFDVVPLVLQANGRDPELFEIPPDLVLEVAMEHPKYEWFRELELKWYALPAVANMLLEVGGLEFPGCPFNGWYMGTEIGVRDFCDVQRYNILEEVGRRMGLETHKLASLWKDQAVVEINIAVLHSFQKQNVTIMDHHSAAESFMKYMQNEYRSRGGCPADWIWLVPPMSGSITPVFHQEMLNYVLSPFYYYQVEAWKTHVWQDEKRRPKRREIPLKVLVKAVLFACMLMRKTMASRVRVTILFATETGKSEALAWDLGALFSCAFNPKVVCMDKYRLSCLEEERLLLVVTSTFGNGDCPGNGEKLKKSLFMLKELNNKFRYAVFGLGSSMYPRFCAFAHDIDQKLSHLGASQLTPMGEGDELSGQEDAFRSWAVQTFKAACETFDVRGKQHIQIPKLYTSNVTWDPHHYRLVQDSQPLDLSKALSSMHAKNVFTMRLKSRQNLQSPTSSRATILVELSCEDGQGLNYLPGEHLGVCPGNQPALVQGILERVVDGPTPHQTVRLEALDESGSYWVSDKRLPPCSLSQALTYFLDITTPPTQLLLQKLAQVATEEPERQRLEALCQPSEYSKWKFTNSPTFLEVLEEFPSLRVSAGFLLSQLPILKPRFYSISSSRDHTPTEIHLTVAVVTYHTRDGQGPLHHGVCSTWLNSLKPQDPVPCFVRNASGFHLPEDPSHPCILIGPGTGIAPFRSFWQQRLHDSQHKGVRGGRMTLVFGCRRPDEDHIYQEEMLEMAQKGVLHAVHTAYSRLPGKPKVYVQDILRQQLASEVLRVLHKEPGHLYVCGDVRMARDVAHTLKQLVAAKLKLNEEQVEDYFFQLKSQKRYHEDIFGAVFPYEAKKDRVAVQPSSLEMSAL

Row | Compound | IC50 [1] [µM] | GI50 (PC-3) [µM] | GI50 (NCI-H460) [µM] | IC50 [2] [µM]
1 | C[C@@H]1O[C@@H](O[C@H]2CC[C@H](O[C@H]3[C@H](O)C[C@H](c4ccc5c(c4O)C(=O)C4=C(C5=O)[C@@]5(O)C(=O)C[C@](C)(O)C[C@@]5(O)C=C4)O[C@@H]3C)O[C@H]2C)C=CC1=O | 43.5 |  |  | 
2 | C[C@@H]1O[C@@H](O[C@H]2CC[C@H](O[C@@]3(C)CC(=O)[C@]4(O)C5=C(C=C[C@]4(O)C3)C(=O)c3c(ccc([C@H]4C[C@@H](O)[C@H](O)[C@@H](C)O4)c3O)C5=O)O[C@H]2C)C=CC1=O (relative stereo) [SAQUAYAMYCIN G] |  | 0.553 | 6.72 | 
3 | C[C@@H]1O[C@@H](O[C@H]2CC[C@H](O[C@@]3(C)CC(=O)[C@]4(O)C5=C(C=C[C@]4(O)C3)C(=O)c3c(ccc([C@H]4C[C@@H](O)[C@H](O[C@@H]6O[C@@H](C)C(=O)C=C6N)[C@@H](C)O4)c3O)C5=O)O[C@H]2C)C=CC1=O (relative stereo) [SAQUAYAMYCIN I] |  | 0.915 | 7.94 | 
4 | Cc1cc(O)c2c(c1)C[C@@H](O)C1=C2C(=O)c2c(O)ccc(O[C@H]3C[C@@H](O)[C@H](O[C@H]4C[C@@H](O[C@H]5CC[C@H](O[C@H]6C[C@@H](O)[C@H](O[C@H]7C[C@@H](O[C@H]8CC[C@H](O)[C@H](C)O8)[C@H](O)[C@@H](C)O7)[C@@H](C)O6)[C@H](C)O5)[C@H](O)[C@@H](C)O4)[C@@H](C)O3)c2C1=O [LANDOMYCIN A] |  | 0.55 | 4.11 | 
5 | C[C@@H]1O[C@H]2O[C@@H]3[C@@H](C)O[C@@H](c4ccc5c(c4O)C(=O)C4=C(C5=O)[C@@]5(O)C(=O)C[C@](C)(O)C[C@@]5(O)C=C4)C[C@H]3O[C@H]2CC1=O [SAQUAYAMYCIN B1] |  | 1.76 | 13.2 | 
6 | C[C@@H]1O[C@@H](O[C@H]2CC[C@H](O[C@@]3(C)CC(=O)[C@]4(O)C5=C(C=C[C@]4(O)C3)C(=O)c3c(ccc([C@H]4C[C@H]6O[C@H]7CC(=O)[C@H](C)O[C@H]7O[C@@H]6[C@@H](C)O4)c3O)C5=O)O[C@H]2C)C=CC1=O [SAQUAYAMYCIN B] |  | 0.0745 | 3.93 | 
7 | C[C@@H]1O[C@@H](O[C@H]2CC[C@H](O[C@@]3(C)CC(=O)[C@]4(O)C5=C(C=C[C@]4(O)C3)C(=O)c3c(ccc([C@H]4C[C@H]6O[C@H]7CC(=O)[C@H](C)O[C@H]7O[C@@H]6[C@@H](C)O4)c3O)C5=O)O[C@H]2C)C(N)=CC1=O [SAQUAYAMYCIN H] |  | 0.79 | 3.3 | 
8 | C[C@@H]1O[C@H]2O[C@@H]3[C@@H](C)O[C@@H](c4ccc5c(c4O)C(=O)C4=C(C5=O)[C@@]5(O)C(=O)C[C@](C)(O[C@H]6CC[C@H](O[C@H]7CC[C@H](O)[C@H](C)O7)[C@H](C)O6)C[C@@]5(O)C=C4)C[C@H]3O[C@H]2CC1=O [SAQUAYAMYCIN J] |  | 0.179 | 5.69 | 
9 | C[C@@H]1O[C@@H](O[C@H]2CC[C@H](O[C@@]3(C)CC(=O)[C@]4(O)C5=C(C=C[C@]4(O)C3)C(=O)c3c(ccc([C@H]4C[C@@H](O)[C@H](O[C@H]6CC[C@H](O)[C@H](C)O6)[C@@H](C)O4)c3O)C5=O)O[C@H]2C)C=CC1=O [SAQUAYAMYCIN K] |  | 0.148 | 7.28 | 
10 | C[C@@H]1O[C@@H](O[C@H]2[C@H](O)C[C@H](c3ccc4c(c3O)C(=O)C3=C(C4=O)[C@@]4(O)C(=O)C[C@](C)(O)C[C@@]4(O)C=C3)O[C@@H]2C)C=CC1=O [SAQUAYAMYCINS A1] | 101 |  |  | 
11 | C[C@@H]1O[C@@H](O[C@H]2[C@H](O)C[C@H](c3ccc4c(c3O)C(=O)C3=C(C4=O)[C@@]4(O)C(=O)C[C@](C)(O[C@H]5CC[C@H](O[C@H]6C=CC(=O)[C@H](C)O6)[C@H](C)O5)C[C@@]4(O)C=C3)O[C@@H]2C)C=CC1=O [SAQUAYAMYCINS A] |  | 0.106 | 6.2 | 
12 | C[C@@H]1O[C@@H](O[C@H]2[C@H](O)C[C@H](c3ccc4c(c3O)C(=O)C3=C(C4=O)[C@@]4(O)C(=O)C[C@](C)(O[C@H]5CC[C@H](O[C@H]6CCC(=O)[C@H](C)O6)[C@H](C)O5)C[C@@]4(O)C=C3)O[C@@H]2C)C=CC1=O [SAQUAYAMYCINS E] |  |  |  | 1.8
13 | C[C@@H]1O[C@@H](O[C@H]2CC[C@H](O[C@@]3(C)CC(=O)[C@]4(O)C5=C(C=C[C@]4(O)C3)C(=O)c3c(ccc([C@H]4C[C@@H](O)[C@H](O[C@H]6CCC(=O)[C@H](C)O6)[C@@H](C)O4)c3O)C5=O)O[C@H]2C)C=CC1=O [SAQUAYAMYCINS F] |  |  |  | 2
